The list is not random: actives were taken first. Their share in the collection is about 2.1%.
Runt-SMMHC FRET = inhibitors of human RUNX1 Runt domain binding to CBFb-SMMHC. inhibition, % at 20 µM. AID 1434. hit rate 0.74% among 220,000. Cerulean-Runt/Venus-CBFb-SMMHC FRET ratio 530/480, 1 h;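 active means mean inhibition across duplicate retests at 20 µM reaching about 50%, limit read from the data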;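 further: 0% = DMSO wells and 100% = wells with excess untagged CBFb-SMMHC; inhibitors lower the FRET ratio by blocking Runt binding to CBFb-SMMHC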
Runt-CBFb FRET = Runt domain-CBFb interaction inhibition; Cerulean-Runt/Venus-CBFb FRET ratio 530/480, 1 h; inhibition, % at 20 µM; hit rate 0.46% among 220,000;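 active means inhibition over about 50% at 20 µM in the single-dose screen, limit read from the data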;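 further: 0% = DMSO wells and 100% = excess unlabeled CBFb competitor control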
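test system = Cerulean-Runt domain fusion protein, energy donor | probe or stimulus = Venus-CBFb binding partner, 100 nM | incubation = two 1 h room-temperature incubations shielded from light | detection = fluorescence energy transfer, 422 nm excitation, 530/480 nm emission | measure = loss of energy transfer signal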
FAS TE block = inhibitors of human fatty acid synthase thioesterase domain; inhibition, % at 15 µM; hit rate 0.67% among 360,000; recombinant FAS-TE, OMFH fluorogenic substrate, fluorescence endpoint;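 active means compounds whose normalised, plate-corrected inhibition of enzyme fluorescence in the single-dose primary screen is 50% or more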;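 further: 0% = DMSO with enzyme and 100% = substrate without enzyme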
Target sequence (P49327 whole entry, looked up, the tested form may be a part): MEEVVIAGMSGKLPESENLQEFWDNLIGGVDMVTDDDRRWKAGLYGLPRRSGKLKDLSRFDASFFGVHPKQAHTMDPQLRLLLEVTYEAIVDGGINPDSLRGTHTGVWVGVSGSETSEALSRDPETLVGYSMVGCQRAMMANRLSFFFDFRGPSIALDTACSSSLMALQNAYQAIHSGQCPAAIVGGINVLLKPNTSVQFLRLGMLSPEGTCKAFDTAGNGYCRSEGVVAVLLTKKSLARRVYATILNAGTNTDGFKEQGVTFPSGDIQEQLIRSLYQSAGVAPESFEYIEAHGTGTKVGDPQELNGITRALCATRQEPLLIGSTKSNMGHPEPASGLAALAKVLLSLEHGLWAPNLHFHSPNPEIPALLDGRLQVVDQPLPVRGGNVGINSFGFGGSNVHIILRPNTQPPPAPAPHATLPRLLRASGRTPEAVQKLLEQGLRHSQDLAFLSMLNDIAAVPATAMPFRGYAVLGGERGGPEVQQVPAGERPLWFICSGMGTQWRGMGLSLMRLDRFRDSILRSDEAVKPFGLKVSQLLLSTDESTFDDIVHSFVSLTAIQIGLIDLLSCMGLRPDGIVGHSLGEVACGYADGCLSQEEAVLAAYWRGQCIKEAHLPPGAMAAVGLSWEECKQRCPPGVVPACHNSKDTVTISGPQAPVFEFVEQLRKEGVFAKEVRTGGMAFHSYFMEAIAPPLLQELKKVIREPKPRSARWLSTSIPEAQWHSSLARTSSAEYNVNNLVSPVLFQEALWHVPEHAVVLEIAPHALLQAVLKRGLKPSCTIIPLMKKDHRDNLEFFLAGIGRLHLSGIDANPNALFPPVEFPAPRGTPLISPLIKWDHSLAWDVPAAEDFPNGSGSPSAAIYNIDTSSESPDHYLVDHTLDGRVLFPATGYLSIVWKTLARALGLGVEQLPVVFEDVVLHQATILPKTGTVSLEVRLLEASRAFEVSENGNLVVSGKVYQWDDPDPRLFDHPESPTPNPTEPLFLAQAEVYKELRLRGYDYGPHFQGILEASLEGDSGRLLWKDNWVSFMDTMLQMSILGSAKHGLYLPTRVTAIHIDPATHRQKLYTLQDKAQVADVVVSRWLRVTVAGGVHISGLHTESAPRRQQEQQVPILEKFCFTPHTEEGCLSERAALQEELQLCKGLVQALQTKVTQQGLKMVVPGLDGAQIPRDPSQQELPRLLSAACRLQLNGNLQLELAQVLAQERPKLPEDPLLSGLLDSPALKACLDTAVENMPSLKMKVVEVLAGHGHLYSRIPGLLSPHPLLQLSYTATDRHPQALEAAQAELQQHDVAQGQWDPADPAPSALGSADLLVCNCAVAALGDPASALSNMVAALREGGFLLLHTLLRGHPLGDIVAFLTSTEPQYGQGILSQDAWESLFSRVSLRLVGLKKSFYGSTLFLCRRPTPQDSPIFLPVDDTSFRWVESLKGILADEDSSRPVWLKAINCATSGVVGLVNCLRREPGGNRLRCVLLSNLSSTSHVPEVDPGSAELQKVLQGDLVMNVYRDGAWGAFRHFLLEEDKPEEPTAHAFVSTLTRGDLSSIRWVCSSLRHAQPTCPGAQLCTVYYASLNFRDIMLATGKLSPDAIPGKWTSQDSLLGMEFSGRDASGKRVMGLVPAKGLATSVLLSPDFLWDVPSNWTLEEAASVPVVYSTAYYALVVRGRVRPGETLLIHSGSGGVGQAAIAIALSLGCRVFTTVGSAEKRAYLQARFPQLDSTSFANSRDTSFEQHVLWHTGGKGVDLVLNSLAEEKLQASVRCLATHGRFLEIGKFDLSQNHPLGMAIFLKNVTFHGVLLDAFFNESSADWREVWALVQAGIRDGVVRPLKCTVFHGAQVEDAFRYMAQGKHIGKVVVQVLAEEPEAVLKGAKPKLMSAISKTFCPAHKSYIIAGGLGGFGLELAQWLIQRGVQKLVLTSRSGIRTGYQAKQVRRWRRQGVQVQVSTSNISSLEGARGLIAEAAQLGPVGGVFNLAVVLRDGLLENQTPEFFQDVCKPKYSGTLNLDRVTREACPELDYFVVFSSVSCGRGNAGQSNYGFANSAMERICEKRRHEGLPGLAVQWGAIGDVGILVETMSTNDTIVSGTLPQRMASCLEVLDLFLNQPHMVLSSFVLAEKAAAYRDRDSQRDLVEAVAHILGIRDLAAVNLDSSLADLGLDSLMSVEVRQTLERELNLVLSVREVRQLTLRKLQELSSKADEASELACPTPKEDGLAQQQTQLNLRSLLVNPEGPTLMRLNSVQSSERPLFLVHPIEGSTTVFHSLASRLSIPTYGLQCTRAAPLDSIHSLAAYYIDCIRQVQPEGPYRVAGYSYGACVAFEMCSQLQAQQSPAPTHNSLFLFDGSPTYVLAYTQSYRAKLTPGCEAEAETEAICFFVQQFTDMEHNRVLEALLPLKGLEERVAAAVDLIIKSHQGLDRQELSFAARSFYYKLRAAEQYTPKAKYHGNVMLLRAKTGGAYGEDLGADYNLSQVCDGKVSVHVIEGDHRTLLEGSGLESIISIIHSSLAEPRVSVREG
Calpain2 inh = inhibitors of pig calpain II | purified calpain II, fluorogenic peptide substrate, 30 min | inhibition, % at 16 µM | hit rate 0.37% among 220,000;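 active means inhibition above about 50%, limit read from the data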
RanGTP-Imp inh = disruptors of Ran-importin-beta complex formation – biochemical, FRET, CFP-Ran, YFP-importin-beta, homogeneous, primary screen; cell-free CFP-Ran/YFP-importin-beta FRET ratio; inhibition, % (test concentration not listed); hit rate 1.1% among 300,000; AID 2216;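 active means more than half of the replicate wells show a fall in the fluorescence ratio signal beyond about 16%, limit read from the data, passing the limit was not always enough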;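 further: 0% = DMSO wells and 100% = Ran loaded with GDP instead of GTP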
RUNX1 CBFb TR = Runt-CBFb binding inhibition | shares compounds with Runt-CBFb FRET | TR-FRET RUNX1 Runt domain-CBFb binding | inhibition, % at 20 µM | hit rate 20% among 480 | AID 1502; in the data active means inhibition above about 40%
The depositor's hits bear a star; i = inactive; ? = inconclusive; nt = not tested or not shown.

SMILES	Runt-SMMHC FRET	Runt-CBFb FRET	FAS TE block	Calpain2 inh	RanGTP-Imp inh	others
COc1ccc(NS(=O)(=O)c2cccc(C(=O)N3CCCC(C)C3)c2)cc1 (stereo unspecified)	nt	nt	-2	nt	2
CCN1CCc2nc(NC(=O)c3ccc4c(c3)OCCO4)sc2C1	112*	51*	-16	-21	80*	RUNX1 CBFb TR=-13
CCCCn1c(-c2ccncc2)nc2c1c(=O)[nH]c(=O)n2CC(C)C	2	75*	-3	-29	3	RUNX1 CBFb TR=-10
O=c1cc(O)c2sc(Nc3ccc(F)cc3)nc2[nH]1	34	56*	-7	-25	4	RUNX1 CBFb TR=6
COc1ccc(C(=O)NCc2nnc(SCC(=O)Nc3cc(Cl)ccc3OC)o2)cc1	nt	nt	-3	nt	4
Cc1cccc(-c2cc3nc(C)cc(NCCCN(C)C)n3n2)c1	4	1	-6	-66	2
CCCn1c(CCNc2nc(-c3ccc(Cl)c([N+](=O)[O-])c3)cs2)nc2cc(Cl)c(Cl)cc21	nt	nt	21	nt	-2
CCC(=O)NC(=S)NNC(=O)c1ccccc1[N+](=O)[O-]	48	51*	-4	-17	-3	RUNX1 CBFb TR=-20
O=C(O)C1CCN(C(=O)c2ccc3c(c2)OCO3)CC1	nt	nt	-3	nt	1
COC(=O)C(C)n1nnc2sc(-c3ccccc3)cc2c1=O (stereo unspecified)	124*	58*	-4	-253	nt	RUNX1 CBFb TR=-98
N#Cc1c(N)n(-c2ccccc2N)c2nc3ccccc3nc12	7	9	-4	-14	3
CC(=O)c1ccc(S(=O)(=O)Nc2cccc(-c3ccc4nncn4n3)c2)cc1	0	0	0	-24	-2
COc1ccccc1CC(=O)N(CCC1=CCCCC1)c1c(N)n(Cc2ccccc2)c(=O)[nH]c1=O	nt	nt	0	nt	-2
O=[N+]([O-])c1cccc(-c2ccc(/C=N/NC(=S)Nc3ccccc3)o2)c1	2	nt	29	-1	-2
Cc1ccc2nc(C)c(C(=O)NN=C3CCCCCC3)n2c1	0	-2	-10	-23	3
CCOc1cc(S(=O)(=O)N2CCN(C(=O)c3ccco3)CC2)ccc1F	nt	nt	6	nt	0
COc1ccc(CN2CCN(Cc3c[nH]c4ccccc34)CC2CCO)cc1C (stereo unspecified)	nt	nt	-2	nt	-1
c1cc2c3c(cccc3c1)C(N1CCCCC1)=N2	-61	-17	-16	-211	4
CN1C[C@@H]2C(c3ccccc3)C3(c4ccc(C#N)cc4)CC2(C3)[C@H]1c1ccccc1 (stereo partly specified)	0	2	10	33	-2
CN(Cc1ccsc1)C(=O)Cn1cc(Br)ccc1=O	nt	nt	-1	nt	7
CC(=O)N(/N=C1\Sc2ccccc2C1=O)c1ccc(C)cc1C	7	18	7	7	3
CC(NC(=O)OC(C)(C)C)C(=O)Oc1ccc2ccc(=O)oc2c1 (stereo unspecified)	113*	68*	8	i	nt	RUNX1 CBFb TR=36
Cc1ccc(C)c(/C=N/Nc2nc3ccccc3c(=O)n2O)c1	19	51*	13	-24	0	RUNX1 CBFb TR=-1
CNC(=O)/C(C#N)=C/c1c(N2CC(C)OC(C)C2)nc2ccccn2c1=O (stereo unspecified)	121*	94*	-8	-123	?	RUNX1 CBFb TR=11
CN1/C(=C\C(=O)c2cccs2)Sc2ccccc21	94*	52*	-3	31	?	RUNX1 CBFb TR=0
SMILES	Runt-SMMHC FRET	Runt-CBFb FRET	FAS TE block	Calpain2 inh	RanGTP-Imp inh	others
CCOC(=O)C1=C(Cc2ccc(C)cc2)C(=O)c2ccccc2C1=O	51*	50*	nt	18	-11	RUNX1 CBFb TR=-51
COC(=O)C1=C(CSc2nc3c(cc2C#N)CN(C)CC3)OC(N)=C(C#N)C1c1ccccc1F (stereo unspecified)	nt	58*	-5	-124	24*	RUNX1 CBFb TR=55*
CS(=O)(=O)c1nc(S(=O)(=O)c2ccc(Cl)cc2)c(NCCCn2ccnc2)s1	nt	nt	-4	nt	3
S=C(c1ccc(Br)cc1)N1CCN(Cc2ccccc2)CC1	50	54*	16	23	-1	RUNX1 CBFb TR=19
COc1ccc(-c2nc(NC(=O)CCNC(=O)c3ccco3)sc2C)cc1	2	0	-2	52*	2
Cn1c(=O)nc2n(Cc3ccccc3)c3ccccc3cc-2c1=O	82*	90*	-4	-485	121*	RUNX1 CBFb TR=-53
O=C(NCc1nc2ncc(Br)cc2[nH]1)c1ccccc1	-4	-2	-1	2	3
Cc1cc(C)nc(Sc2ncnc(N)c2[N+](=O)[O-])n1	14	58*	-4	19	-1	RUNX1 CBFb TR=23
Fc1ccc(C2CC(c3ccco3)=Nc3ccccc3S2)cc1 (stereo unspecified)	34	51*	16	-6	3	RUNX1 CBFb TR=-5
CCN(CC(=O)Nc1c(F)cccc1F)C(=O)c1cc([N+](=O)[O-])ccc1N1CCCCC1	nt	nt	14	nt	-3
CCCn1c(SCC(=O)NCc2ccco2)nnc1-c1ccncc1	3	74*	-2	-23	1	RUNX1 CBFb TR=-1
COc1nc(N)c(S(=O)(=O)c2ccc(C)cc2)cc1C#N	24	10	-2	-34	5
CCC(C)(C)n1nnnc1C(c1ccc2ncccc2c1)N1CCN(c2ccc(O)cc2)CC1 (stereo unspecified)	-1	54*	-3	-26	-1	RUNX1 CBFb TR=29
CCCCN(C(=O)c1cccc(S(=O)(=O)N2CC(C)OC(C)C2)c1)c1c(N)n(CC(C)C)c(=O)[nH]c1=O (stereo unspecified)	nt	nt	-7	nt	5
CN1/C(=C/C(=O)C2CCC2)Sc2ccccc21	25	51*	-2	-41	4	RUNX1 CBFb TR=8
O=C1C(O)CC2c3ccccc3CC3(CCCC3)N12 (stereo unspecified)	2	58*	0	-10	-2	RUNX1 CBFb TR=28
N#Cc1ccccc1OCC(=O)OCC(=O)Nc1ccc2c(c1)OCO2	nt	nt	-7	nt	nt
CC1(C(=O)NCC(F)(F)F)CCN1C(=O)C1(c2ccccc2)CC1 (stereo unspecified)	nt	nt	-11	nt	nt
O=C(N/N=C1/CC2C=CCC12)c1cccs1 (stereo unspecified)	nt	nt	-6	nt	-8
CSCCC(NC(=O)c1ccco1)C(=O)OCC(=O)N1c2ccccc2NC(=O)C1(C)C (stereo unspecified)	nt	nt	-4	nt	nt
Cc1ccc(O)c(Nc2nc(-c3ccccc3)nc3ccccc23)c1	nt	nt	4	nt	-3
COC(=O)C1=CN(C(C)C)C=C(C(=O)OC)C1c1cc2c(cc1Br)OCO2	118*	12	7	-321	30*
CN(C)c1ccc(/C=C/c2ccc3ccccc3n2)cc1	84	-26	3	-152	-70
O=C(O)c1ccc(N=C2c3ccccc3-c3ccccc32)cc1	nt	nt	1	nt	nt
O=C(NN1C(=O)c2ccccc2NC1c1ccco1)c1ccc(Br)cc1 (stereo unspecified)	0	nt	-2	-35	-2
N#CC1=C(N)Oc2cc(O)c(Cl)cc2C1c1ccccc1F (stereo unspecified)	nt	nt	-17	nt	131*
Cc1ccc(NC(=S)C2=C(O)c3sccc3N(C)S2(=O)=O)cc1	73*	65*	-7	9	81*	RUNX1 CBFb TR=16

Screening results as filed in PubChem BioAssay.
